Data on 2 compounds can be found in ChEMBL document CHEMBL1154414, “In vitro and in vivo activities of T-705 against arenavirus and bunyavirus infections” (Antimicrob Agents Chemother, 2007).

Assay [1] relates to Punta Toro virus. In words: Antiviral activity against 500 PFU Punta Toro virus Adames infected C57BL/6 mouse assessed as mean serum ALT levels at 30 mg/kg, po twice daily administered 4 hrs before viral challenge measured on day 3 of viral infection. It is filed as functional. In short, it runs like this:
(§1)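 C57BL/6 mice received subcutaneous PTV, then oral gavage twice daily for 5–7 days. T-705 was given in 0.4% CMC and ribavirin in saline. Five mice per group (10 placebo) were killed on day 3 or 4, and serum was collected. ALT activity was measured by kinetic assay. Three sham-infected mice set baselines.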

The test system of assay [2] is Punta Toro virus. In words: Antiviral activity against 500 PFU Punta Toro virus Adames infected C57BL/6 mouse assessed as mean serum ALT levels at 5 mg/kg, po twice daily administered 4 hrs before viral challenge measured on day 3 of viral infection. Format: functional. In a few lines:
as §1

Assay [3] has as its system Punta Toro virus. In words: Antiviral activity against 500 PFU Punta Toro virus Adames infected C57BL/6 mouse assessed as survival at 25 mg/kg, po twice daily for 5 days administered 4 hrs before viral challenge. Format: functional, organism-based. Also noted: dose 25 mg/kg. In a few lines: (§2)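 PTV was inoculated subcutaneously into mice in groups of 15 (25–30 placebo). Dosing was by oral gavage twice daily for 5–7 days, with T-705 suspended in 0.4% CMC and ribavirin in saline. Remaining animals were observed 21–28 days for survival and day of death. Test doses had first been checked for tolerance in uninfected animals.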

Assay [4] relates to Punta Toro virus. In words: Antiviral activity against 500 PFU Punta Toro virus Adames infected C57BL/6 mouse assessed as animals with detectable virus level in liver at 50 mg/kg, po twice daily administered 4 hrs before viral challenge measured on day 4 of viral infection. It is filed as functional. In short, it runs like this: (§3)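 T-705 was suspended in 0.4% carboxymethylcellulose and given by oral gavage twice daily. Mice were infected subcutaneously with PTV. Five mice per group (10 placebo) were sacrificed on day 3 or 4. Liver homogenate or serum was serially diluted onto triplicate LLC-MK2 monolayers, and CPE was read at 6–8 days. The detection limit was 2.8 log10 CCID50 per 0.1 g liver or 0.1 ml serum.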

The subject of assay [5] is Punta Toro virus. Kind of assay: Antiviral activity against 500 PFU Punta Toro virus Adames infected C57BL/6 mouse assessed as animals with detectable virus level in liver at 25 mg/kg, po twice daily administered 4 hrs before viral challenge measured on day 4 of viral infection. It is filed as functional. In a few lines: as §3
Assay [6] has as its system Punta Toro virus. Kind of assay: Antiviral activity against 500 PFU Punta Toro virus Adames infected C57BL/6 mouse assessed as mean viral titer per 0.1 mL of serum at 100 mg/kg, po twice daily administered 4 hrs before viral challenge measured on day 4 of viral infection. It is filed as functional. In a few lines:
(§4)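 Mice were infected subcutaneously with PTV and dosed by oral gavage twice daily; 5 per group (10 placebo) were killed on day 3 or 4. Liver homogenate or serum was serially diluted onto triplicate LLC-MK2 monolayers, and CPE was read 6–8 days later. 50% endpoints gave log10 CCID50 per 0.1 g liver or 0.1 ml serum. Detection range was 2.8–9.5; undetectable samples were assigned <2.8.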

Assay [7] concerns Respiratory syncytial virus. Kind of assay: Antiviral activity against Respiratory syncytial virus. Format: functional, organism-based. Conditions: human respiratory syncytial virus.
In assay [8] the test system is Punta Toro virus. Kind of assay: Antiviral activity against Punta Toro virus Adames infected Syrian golden hamster assessed as inhibition of liver damage at 60 mg/kg, po twice daily administered 4 hrs before viral challenge measured on day 4 of viral infection. It is filed as functional, organism-based. Also noted: dose 60 mg/kg.
For assay [9], the system named is Pichinde virus. Kind of assay: Antiviral activity against Pichinde virus An 4763 infected Syrian golden hamster assessed as mean viral titer per 0.1 g of liver at 60 mg/kg, po twice daily for 7 days administered 4 hrs before viral-challenge measured on day 7 of viral infection. It is filed as functional.
For assay [10], the system named is Pichinde virus. In words: Antiviral activity against Pichinde virus An 4763 infected Syrian golden hamster assessed as mean viral titer per 0.1 g of liver at 15 mg/kg, po twice daily for 7 days administered 4 hrs before viral-challenge measured on day 7 of viral infection. It is filed as functional.
The test system of assay [11] is Pichinde virus. Kind of assay: Antiviral activity against Pichinde virus An 4763 infected Syrian golden hamster assessed as mean serum ALT levels at 30 mg/kg, po twice daily for 7 days administered 4 hrs before viral-challenge measured on day 7 of viral infection. It is filed as functional.
Assay [12] concerns Punta Toro virus. Kind of assay: Antiviral activity against 500 PFU Punta Toro virus Adames infected C57BL/6 mouse assessed as mean viral titer per 0.1 mL of serum at 75 mg/kg, po twice daily administered 4 hrs before viral challenge measured on day 4 of viral infection. It is filed as functional. In a few lines:
as §4

Assay [13] relates to Punta Toro virus. In words: Antiviral activity against 500 PFU Punta Toro virus Adames infected C57BL/6 mouse assessed as animals with detectable virus level in serum at 100 mg/kg, po twice daily administered 4 hrs before viral challenge measured on day 4 of viral infection. It is filed as functional. In a few lines:
as §3

For assay [14], the system named is Punta Toro virus. Kind of assay: Antiviral activity against 500 PFU Punta Toro virus Adames infected C57BL/6 mouse assessed as mean day of death at 30 mg/kg, po twice daily for 5 days administered 4 hrs before viral challenge. Format: functional. In a few lines:
(§5)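 Groups of 15 mice (25–30 placebo) were inoculated subcutaneously with PTV. Drug in 0.4% carboxymethylcellulose was given by oral gavage twice daily.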

For assay [15], the system named is Punta Toro virus. In words: Antiviral activity against 500 PFU Punta Toro virus Adames infected C57BL/6 mouse assessed as mean day of death at 10 mg/kg, po twice daily for 5 days administered 4 hrs before viral challenge. It is filed as functional. In short, it runs like this:
as §5

Assay [16] deals with Punta Toro virus. In words: Antiviral activity against 500 PFU Punta Toro virus Adames infected C57BL/6 mouse assessed as mean day of death at 5 mg/kg, po twice daily for 5 days administered 4 hrs before viral challenge. Format: functional. In a few lines: as §5
The subject of assay [17] is Punta Toro virus. Kind of assay: Antiviral activity against 500 PFU Punta Toro virus Adames infected C57BL/6 mouse assessed as animals with detectable virus level in liver at 10 mg/kg, po twice daily administered 4 hrs before viral challenge measured on day 3 of viral infection. It is filed as functional. In short, it runs like this: as §3
The test system of assay [18] is Pichinde virus. Kind of assay: Antiviral activity against Pichinde virus An 4763 infected Syrian golden hamster assessed as inhibition of liver damage at 50 mg/kg, po twice daily for 7 days administered 72 hrs post viral-challenge measured on day 7 of viral infection. The arrangement: dose 50 mg/kg. Format: functional, organism-based.
Assay [19] has as its system Punta Toro virus. Kind of assay: Antiviral activity against 500 PFU Punta Toro virus Adames infected C57BL/6 mouse assessed as protection against viral infection at 75 mg/kg, po twice daily for 5 to 7 days. It is filed as functional. In short, it runs like this:
as §2

Activity calls are given as the source filed them. No cut-off for these calls is given here. A value given as a limit tells only on which side of the number the result lay.

As a reminder, the EC50 is the midpoint of the concentration-response curve. In the case of `NC(=O)c1nc(F)cnc1O` [FAVIPIRAVIR], the Activity in the assay on Punta Toro virus [1] amounted to 9 IU/L; in the assay on Punta Toro virus [2], 2461 IU/L; in the assay with Punta Toro virus [4], 0%; in the assay with Punta Toro virus [5], 0%; with Pichinde virus [11], 378 IU/L; in the assay with Punta Toro virus [13] it was 0%. Further, the Activity with Punta Toro virus [14] was >21 days; in the assay on Punta Toro virus [15], 5 days; with Punta Toro virus [16], 4.9 days; in the assay on Punta Toro virus [17], 0%. Moreover, the outcome with Punta Toro virus [3] and with Punta Toro virus [8] was Active. The log10CCID50 is on record as <2.8 in the assay with Punta Toro virus [6], <2.8 in the assay with Pichinde virus [9], 7.7 in the assay with Pichinde virus [10] and <3.3 in the assay with Punta Toro virus [12]. For the same compound, a half-maximal response in [7] (EC50) required 261 µM.

As to `NC(=O)c1ncn([C@@H]2O[C@H](CO)[C@@H](O)[C@H]2O)n1` [RIBAVIRIN], in the assay with Pichinde virus [18], the outcome was Active. The Activity with Punta Toro virus [19] is reported as 100%.
